Measured values: the RNAGym collection of RNA variant scans (doi:10.1002/anie.201605470)

B1: Osa-1-4 twister ribozyme (parent)
chain: CCGCCUAACACUGCCAAUGCCGGUCCCAAGCCCGGAUAAAAGUGGAGGGGGCGG

Variants of: B1
Experiment: self-cleavage, relative activity (ratio to wild type); higher = more cleavage; co-transcriptional
Summary of the method: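 The 48 positions downstream of the cleavage site in a DNA template for a 54-nucleotide Oryza sativa twister ribozyme carried 97 % wild-type base and 1 % of each other base. After in vitro transcription (2 h, 37 °C) with co-transcriptional self-cleavage, the RNA was reverse-transcribed with a template-switching oligonucleotide, PCR-amplified and deep-sequenced. Relative activity is the fraction cleaved, judged by reads with or without upstream sequence and normalised to wild type.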

| Variant | self-cleavage |
| --- | --- |
| CCGCCUAACACUGCCAAUGGCGGUCCCAAGCCCGCAUAAAAGUGGAGGGGGCGG | 0.28 |
| CCGCCUAACACUGCCAAUGGCGGUCCCAAGCCCGAAUAAAAGUGGAGGGGGCGG | 0.27 |
| CCGCCUAACACUGCCAAUGGCGGUCCCAAGCCCGUAUAAAAGUGGAGGGGGCGG | 0.27 |
| CCGCCUAACACUGCCAAUGACGGUCCCAAGCCCGGAUAAAAGUGGAGGGGACGG | 0.78 |
| CCGCCUAACACUGCCAAUGACGGUCCCAAGCCCGGAUAAAAGUGGAGGGGCCGG | 0.28 |
| CCGCCUAACACUGCCAAUGACGGUCCCAAGCCCGGAUAAAAGUGGAGGGGUCGG | 0.66 |
| CCGCCUAACACUGCCAAUGACGGUCCCAAGCCCGGAUAAAAGUGGACGGGGCGG | 0.13 |
| CCGCCUAACACUGCCAAUGACGGUCCCAAGCCCGGAUAAAAGUGGAAGGGGCGG | 0.36 |
| CCGCCUAACACUGCCAAUGACGGUCCCAAGCCCGGAUAAAAGUGGAUGGGGCGG | 0.32 |
| CCGCCUAACACUGCCAAUGGCGGUCCCAAGCCCGGAUAAAAGUGGAGGGGGCGG | 0.2 |
| CCGCCUAACACUGCCAAUGACGGCCCCAAGCCCGGAUAAAAGUGGAGGGGGCGG | 0.17 |
| CCGCCUAACACUGCCAAUGACGGGCCCAAGCCCGGAUAAAAGUGGAGGGGGCGG | 0.06 |
| CCGCCUAACACUGCCAAUGACGGACCCAAGCCCGGAUAAAAGUGGAGGGGGCGG | 0.37 |
| CCGCCUAACACUGCCAAUGGCGGUCCCAAGCCCGGAUAAAAGUCGAGGGGGCGG | 0.06 |
| CCGCCUAACACUGCCAAUGGCGGUCCCAAGCCCGGAUAAAAGUAGAGGGGGCGG | 0.08 |
| CCGCCUAACACUGCCAAUGGCCGUCCCAAGCCCGGAUAAAAGUGGAGGGGGCGG | 0.05 |
| CCGCCUAACACUGCCAAUGGCAGUCCCAAGCCCGGAUAAAAGUGGAGGGGGCGG | 0.08 |
| CCGCCUAACACUGCCAAUGGCUGUCCCAAGCCCGGAUAAAAGUGGAGGGGGCGG | 0.09 |
| CCGCCUAACACUGCCAAUGACGGUCCCAAGCCCGGAUAAAAUUGGAGGGGGCGG | 0.07 |
| CCGCCUAAAACUGCCAAUGGCGGUCCCAAGCCCGGAUAAAAGUGGAGGGGGCGG | 0.05 |
| CCGCCUAAGACUGCCAAUGGCGGUCCCAAGCCCGGAUAAAAGUGGAGGGGGCGG | 0.1 |
| CCGCCUAAUACUGCCAAUGGCGGUCCCAAGCCCGGAUAAAAGUGGAGGGGGCGG | 0.05 |
| CCGCCUAACACUGCCAAUGGCGGUCCCAAGCGCGGAUAAAAGUGGAGGGGGCGG | 0.06 |
| CCGCCUAACACUGCCAAUGGCGGUCCCAAGCACGGAUAAAAGUGGAGGGGGCGG | 0.03 |
| CCGCCUAACACUGCCAAUGGCGGUCCCAAGCUCGGAUAAAAGUGGAGGGGGCGG | 0.03 |

| Variant | self-cleavage |
| --- | --- |
| CCGCCUAACACUGCCAAUGACGGUCCCAAGCCCGGAUAAAAGGGGAGGGGGCGG | 0.71 |
| CCGCCUAACACUGCCAAUGACGGUCCCAAGCCCGGAUAAAAGAGGAGGGGGCGG | 0.77 |
| CCGCCUAACACUGCCAAUGACGGUCCCAAGCCCGGAUAAAAGCGGAGGGGGCGG | 0.58 |
| CCGCCUAACACCGCCAAUGACGGUCCCAAGCCCGGAUAAAAGUGGAGGGGGCGG | 0.57 |
| CCGCCUAACACGGCCAAUGACGGUCCCAAGCCCGGAUAAAAGUGGAGGGGGCGG | 0.71 |
| CCGCCUAACACAGCCAAUGACGGUCCCAAGCCCGGAUAAAAGUGGAGGGGGCGG | 0.82 |
| CCGCCUAACACUGCCAAUGACGGUCCCAAGCCCGGACAAAAGUGGAGGGGGCGG | 0.88 |
| CCGCCUAACACUGCCAAUGACGGUCCCAAGCCCGGAGAAAAGUGGAGGGGGCGG | 0.89 |
| CCGCCUAACACUGCCAAUGACGGUCCCAAGCCCGGAAAAAAGUGGAGGGGGCGG | 0.83 |
| CCGCCUAACACUGCCAAGGACGGUCCCAAGCCCGGAUAAAAGUGGAGGGGGCGG | 0.67 |
| CCGCCUAACACUGCCAACGACGGUCCCAAGCCCGGAUAAAAGUGGAGGGGGCGG | 0.83 |
| CCGCCUAACACUGCCAAAGACGGUCCCAAGCCCGGAUAAAAGUGGAGGGGGCGG | 0.6 |
| CCGCCUAACACUGCCAAUGACGGUCCCAAGCCCGGAUAAAAGUGGAGGGGGCGC | 0.78 |
| CCGCCUAACACUGCCAAUGACGGUCCCAAGCCCGGAUAAAAGUGGAGGGGGCGA | 0.75 |
| CCGCCUAACACUGCCAAUGACGGUCCCAAGCCCGGAUAAAAGUGGAGGGGGCGU | 0.76 |
| CCGCCUAACACUGCCAAUGGCGGUCCCAAGCCCGGAUAAAAUUGGAGGGGGCGG | 0.02 |
| CCGCCUAACACUGCCAAUGGCGGUCCCAAGCCCGGAUAAAACUGGAGGGGGCGG | 0.04 |
| CCGCCUAACACUGCCAAUGGCGGUCCCAAGCCCGGAUAAAAAUGGAGGGGGCGG | 0.07 |
| CCGCCUAACACUGCCAAUGACGGUCCCAAGCCCGGAUAAAAGUGGAGGUGGCGG | 0.16 |
| CCGCCUAACACUGCCAAUGACGGUCCCAAGCCCGGAUAAAAGUGGAGGAGGCGG | 0.2 |
| CCGCCUAACACUGCCAAUGACGGUCCCAAGCCCGGAUAAAAGUGGAGGCGGCGG | 0.06 |
| CCGCCUAACACUGCCAAUCGCGGUCCCAAGCCCGGAUAAAAGUGGAGGGGGCGG | 0.17 |
| CCGCCUAACACUGCCAAUAGCGGUCCCAAGCCCGGAUAAAAGUGGAGGGGGCGG | 0.41 |
| CCGCCUAACACUGCCAAUUGCGGUCCCAAGCCCGGAUAAAAGUGGAGGGGGCGG | 0.37 |
| CCGCCUAACACUGCCAAUGGCGGUCGCAAGCCCGGAUAAAAGUGGAGGGGGCGG | 0.1 |

| Variant | self-cleavage |
| --- | --- |
| CCGCCUAACACUGCCAAUGGCGGUCUCAAGCCCGGAUAAAAGUGGAGGGGGCGG | 0.2 |
| CCGCCUAACACUGCCAAUGGCGGUCACAAGCCCGGAUAAAAGUGGAGGGGGCGG | 0.03 |
| CCGCCUAACACUGCCAAUGGCGGUCCCAAGCCCGGAUAAAAGUGGAGGGGGUGG | 0.17 |
| CCGCCUAACACUGCCAAUGGCGGUCCCAAGCCCGGAUAAAAGUGGAGGGGGGGG | 0.11 |
| CCGCCUAACACUGCCAAUGGCGGUCCCAAGCCCGGAUAAAAGUGGAGGGGGAGG | 0.08 |
| CCGCCUAACACUGCCAAUGACGGUCCCAAGCCCGGAUAAAAGUGGAGGGGGCAG | 0.67 |
| CCGCCUAACACUGCCAAUGACGGUCCCAAGCCCGGAUAAAAGUGGAGGGGGCCG | 0.1 |
| CCGCCUAACACUGCCAAUGACGGUCCCAAGCCCGGAUAAAAGUGGAGGGGGCUG | 0.42 |
| CCGCCUAACACUGCCAAUGGCGCUCCCAAGCCCGGAUAAAAGUGGAGGGGGCGG | 0.04 |
| CCGCCUAACACUGCCAAUGGCGAUCCCAAGCCCGGAUAAAAGUGGAGGGGGCGG | 0.06 |
| CCGCCUAACACUGCCAAUGGCGUUCCCAAGCCCGGAUAAAAGUGGAGGGGGCGG | 0.04 |
| CCGCCUAACACUGCCAAUGGCGGUCCCAAGGCCGGAUAAAAGUGGAGGGGGCGG | 0.09 |
| CCGCCUAACACUGCCAAUGGCGGUCCCAAGACCGGAUAAAAGUGGAGGGGGCGG | 0.02 |
| CCGCCUAACACUGCCAAUGGCGGUCCCAAGUCCGGAUAAAAGUGGAGGGGGCGG | 0.07 |
| CCGCCUAACACUGCCAAUGGCGGUUCCAAGCCCGGAUAAAAGUGGAGGGGGCGG | 0.21 |
| CCGCCUAACACUGCCAAUGGCGGUGCCAAGCCCGGAUAAAAGUGGAGGGGGCGG | 0.06 |
| CCGCCUAACACUGCCAAUGGCGGUACCAAGCCCGGAUAAAAGUGGAGGGGGCGG | 0.06 |
| CCGCCUAACACUGCCAAUGACGGUCCCAAGCCCGGAUAAAAGUGCAGGGGGCGG | 0.05 |
| CCGCCUAACACUGCCAAUGACGGUCCCAAGCCCGGAUAAAAGUGUAGGGGGCGG | 0.13 |
| CCGCCUAACACUGCCAAUGACGGUCCCAAGCCCGGAUAAAAGUGAAGGGGGCGG | 0.45 |
| CCGCCUAACACUGCCAAUGGCGGUCCAAAGCCCGGAUAAAAGUGGAGGGGGCGG | 0.04 |
| CCGCCUAACACUGCCAAUGGCGGUCCGAAGCCCGGAUAAAAGUGGAGGGGGCGG | 0.05 |
| CCGCCUAACACUGCCAAUGGCGGUCCUAAGCCCGGAUAAAAGUGGAGGGGGCGG | 0.05 |
| CCGCCUAACACUGCCAAUGGUGGUCCCAAGCCCGGAUAAAAGUGGAGGGGGCGG | 0.29 |
| CCGCCUAACACUGCCAAUGGGGGUCCCAAGCCCGGAUAAAAGUGGAGGGGGCGG | 0.24 |

| Variant | self-cleavage |
| --- | --- |
| CCGCCUAACACUGCCAAUGGAGGUCCCAAGCCCGGAUAAAAGUGGAGGGGGCGG | 0.46 |
| CCGCCUAACACUGCCAAUGACGGUCCCAAGCCCGGAUAAAAGUGGAGGGCGCGG | 0.78 |
| CCGCCUAACACUGCCAAUGACGGUCCCAAGCCCGGAUAAAAGUGGAGGGAGCGG | 0.8 |
| CCGCCUAACACUGCCAAUGACGGUCCCAAGCCCGGAUAAAAGUGGAGGGUGCGG | 0.82 |
| CCGCCUAACACUGCCAAUGGCGGUCCCAAACCCGGAUAAAAGUGGAGGGGGCGG | 0.03 |
| CCGCCUAACACUGCCAAUGGCGGUCCCAACCCCGGAUAAAAGUGGAGGGGGCGG | 0.03 |
| CCGCCUAACACUGCCAAUGGCGGUCCCAAUCCCGGAUAAAAGUGGAGGGGGCGG | 0.02 |
| CCGCCUAACACUGCCAAUGACGGUCCCAAGCCCGGAUAAAAGUAGAGGGGGCGG | 0.75 |
| CCGCCUAACACUGCCAAUGACGGUCCCAAGCCCGGAUAAAAGUUGAGGGGGCGG | 0.78 |
| CCGCCUAACACUGCCAAUGACGGUCCCAAGCCCGGAUAAAAGUCGAGGGGGCGG | 0.76 |
| CCGCCUAACACUGCCAAUGACGGUCCCAAGCCCGGAUAAAAGUGGAGCGGGCGG | 0.07 |
| CCGCCUAACACUGCCAAUGACGGUCCCAAGCCCGGAUAAAAGUGGAGAGGGCGG | 0.09 |
| CCGCCUAACACUGCCAAUGACGGUCCCAAGCCCGGAUAAAAGUGGAGUGGGCGG | 0.09 |
| CCGCCUAACACUUCCAAUGGCGGUCCCAAGCCCGGAUAAAAGUGGAGGGGGCGG | 0.01 |
| CCGCCUAACACUCCCAAUGGCGGUCCCAAGCCCGGAUAAAAGUGGAGGGGGCGG | 0.02 |
| CCGCCUAACACUACCAAUGGCGGUCCCAAGCCCGGAUAAAAGUGGAGGGGGCGG | 0.03 |
| CCGCCUAACACUGCCAAUGGCGGUCCCAAGCCAGGAUAAAAGUGGAGGGGGCGG | 0.04 |
| CCGCCUAACACUGCCAAUGGCGGUCCCAAGCCUGGAUAAAAGUGGAGGGGGCGG | 0.05 |
| CCGCCUAACACUGCCAAUGGCGGUCCCAAGCCGGGAUAAAAGUGGAGGGGGCGG | 0.05 |
| CCGCCUAACACUGCCAAUGGCGGUCCCAAGCCCCGAUAAAAGUGGAGGGGGCGG | 0.08 |
| CCGCCUAACACUGCCAAUGGCGGUCCCAAGCCCAGAUAAAAGUGGAGGGGGCGG | 0.08 |
| CCGCCUAACACUGCCAAUGGCGGUCCCAAGCCCUGAUAAAAGUGGAGGGGGCGG | 0.06 |
